Measurements reported in ChEMBL document CHEMBL1143845, “In vitro activities of isavuconazole and other antifungal agents against Candida bloodstream isolates” (2007).
Converted amounts (≈) assume the structure as drawn.

Tests used:
Format in all cases: functional
Candida = assay: Antifungal activity against Candida sp. bloodstream isolates by broth microdilution method
Summary of the method: (§1)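 CLSI M27-A2 broth microdilution in RPMI 1640 buffered to pH 7.0 with 0.165 M MOPS. Consecutive blood-culture isolates were subcultured at least twice on Sabouraud dextrose agar. Final inoculum was 0.5 × 103 to 2.5 × 10^3 cells/ml against twofold drug dilutions, incubated in air at 35°C for 24–48 h. MIC was read visually as no growth or ≥50% growth reduction versus drug-free control, depending on agent.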

Candida parapsilosis = assay: Antifungal activity against Candida parapsilosis bloodstream isolates by broth microdilution method; details: Lodderomyces parapsilosis; summary of the method: as §1
Nakaseomyces glabratus = assay: Antifungal activity against Candida glabrata bloodstream isolates by broth microdilution method; summary of the method: as §1
Candida albicans = assay: Antifungal activity against Candida albicans bloodstream isolates by broth microdilution method; summary of the method: as §1
Pichia kudriavzevii = assay: Antifungal activity against Candida krusei bloodstream isolates by broth microdilution method; summary of the method: as §1
[1] = Antifungal activity against Candida tropicalis bloodstream isolates by broth microdilution method; summary of the method: as §1

Row | SMILES | MIC50 (Candida) | MIC90 (Candida) | MIC50 (Candida parapsilosis) | MIC90 (Candida parapsilosis) | MIC50 (Nakaseomyces glabratus) | MIC90 (Nakaseomyces glabratus) | MIC50 (Candida albicans) | MIC90 (Candida albicans) | MIC50 (Pichia kudriavzevii) | MIC90 (Pichia kudriavzevii) | MIC50 [1] | MIC90 [1]
1 | CCC(C)n1ncn(-c2ccc(N3CCN(c4ccc(OCC5COC(Cn6cncn6)(c6ccc(Cl)cc6Cl)O5)cc4)CC3)cc2)c1=O (stereo not given) [ITRACONAZOLE] | 0.016 µg/mL (≈ 0.0227 µM) | 0.25 µg/mL (≈ 0.354 µM) | 0.016 µg/mL (≈ 0.0227 µM) | 0.063 µg/mL (≈ 0.0893 µM) | 0.5 µg/mL (≈ 0.709 µM) | 1 µg/mL (≈ 1.42 µM) | 0.008 µg/mL (≈ 0.0113 µM) | 0.016 µg/mL (≈ 0.0227 µM) | 0.5 µg/mL (≈ 0.709 µM) | 0.5 µg/mL (≈ 0.709 µM) | 0.031 µg/mL (≈ 0.0439 µM) | 0.031 µg/mL (≈ 0.0439 µM)
2 | C[C@@H]1[C@H](O)[C@@H](C)/C=C/C=C/C=C/C=C/C=C/C=C/C=C/[C@H](O[C@@H]2O[C@H](C)[C@@H](O)[C@H](N)[C@@H]2O)C[C@@H]2O[C@](O)(C[C@@H](O)C[C@@H](O)[C@H](O)CC[C@@H](O)C[C@@H](O)CC(=O)O[C@H]1C)C[C@H](O)[C@H]2C(=O)O (stereo in doubt) [AMPHOTERICIN B] | 0.25 µg/mL (≈ 0.271 µM) | 0.5 µg/mL (≈ 0.541 µM) | 0.25 µg/mL (≈ 0.271 µM) | 0.5 µg/mL (≈ 0.541 µM) | 0.5 µg/mL (≈ 0.541 µM) | 0.5 µg/mL (≈ 0.541 µM) | 0.25 µg/mL (≈ 0.271 µM) | 0.5 µg/mL (≈ 0.541 µM) | 0.5 µg/mL (≈ 0.541 µM) | 0.5 µg/mL (≈ 0.541 µM) | 0.5 µg/mL (≈ 0.541 µM) | 0.5 µg/mL (≈ 0.541 µM)
3 | OC(Cn1cncn1)(Cn1cncn1)c1ccc(F)cc1F [FLUCONAZOLE] | 1 µg/mL (≈ 3.27 µM) | 16 µg/mL (≈ 52.2 µM) | 1 µg/mL (≈ 3.27 µM) | 2 µg/mL (≈ 6.53 µM) | – | – | 0.5 µg/mL (≈ 1.63 µM) | 1 µg/mL (≈ 3.27 µM) | 32 µg/mL (≈ 104 µM) | 64 µg/mL (≈ 209 µM) | 1 µg/mL (≈ 3.27 µM) | 1 µg/mL (≈ 3.27 µM)
4 | C[C@@H](c1nc(-c2ccc(C#N)cc2)cs1)[C@](O)(Cn1cncn1)c1cc(F)ccc1F [ISAVUCONAZOLE] | 0.016 µg/mL (≈ 0.0366 µM) | 0.5 µg/mL (≈ 1.14 µM) | 0.016 µg/mL (≈ 0.0366 µM) | 0.031 µg/mL (≈ 0.0709 µM) | 0.25 µg/mL (≈ 0.571 µM) | 0.5 µg/mL (≈ 1.14 µM) | 0.002 µg/mL (≈ 0.00457 µM) | 0.004 µg/mL (≈ 0.00914 µM) | 0.5 µg/mL (≈ 1.14 µM) | 0.5 µg/mL (≈ 1.14 µM) | 0.031 µg/mL (≈ 0.0709 µM) | 0.063 µg/mL (≈ 0.144 µM)
5 | C[C@@H](c1ncncc1F)[C@](O)(Cn1cncn1)c1ccc(F)cc1F [VORICONAZOLE] | 0.031 µg/mL (≈ 0.0887 µM) | 0.5 µg/mL (≈ 1.43 µM) | 0.031 µg/mL (≈ 0.0887 µM) | 0.125 µg/mL (≈ 0.358 µM) | 0.5 µg/mL (≈ 1.43 µM) | 2 µg/mL (≈ 5.73 µM) | 0.016 µg/mL (≈ 0.0458 µM) | 0.031 µg/mL (≈ 0.0887 µM) | 0.5 µg/mL (≈ 1.43 µM) | 1 µg/mL (≈ 2.86 µM) | 0.063 µg/mL (≈ 0.18 µM) | 0.125 µg/mL (≈ 0.358 µM)
6 | Nc1nc(=O)[nH]cc1F [FLUCYTOSINE] | 0.063 µg/mL (≈ 0.488 µM) | 2 µg/mL (≈ 15.5 µM) | 0.125 µg/mL (≈ 0.968 µM) | 0.125 µg/mL (≈ 0.968 µM) | 0.063 µg/mL (≈ 0.488 µM) | 0.063 µg/mL (≈ 0.488 µM) | 0.125 µg/mL (≈ 0.968 µM) | 0.25 µg/mL (≈ 1.94 µM) | 16 µg/mL (≈ 124 µM) | 16 µg/mL (≈ 124 µM) | 0.125 µg/mL (≈ 0.968 µM) | 128 µg/mL (≈ 992 µM)
